As usually defined, the IC50 is the midpoint of a concentration-inhibition curve. The low end stands for higher potency, the high end for lower potency. Broadly, the ED50 is the midpoint of the dose-response relation. A low value points to greater potency. One may read the inhibition in vivo as the drop in the measured response relative to a control, in per cent. A low value points to little suppression.

Experimental findings from ChEMBL document CHEMBL1143520, “Bicyclic amidine inhibitors of nitric oxide synthase: discovery of perhydro-iminopyrindine and perhydro-iminoquinoline as potent, orally active inhibitors of inducible nitric oxide synthase” (Bioorg Med Chem Lett, 2005) are described below.

One experiment concerns the target T1, Nitric oxide synthase 3 (Homo sapiens, UniProt P29474).
T1 sequence (P29474 whole entry): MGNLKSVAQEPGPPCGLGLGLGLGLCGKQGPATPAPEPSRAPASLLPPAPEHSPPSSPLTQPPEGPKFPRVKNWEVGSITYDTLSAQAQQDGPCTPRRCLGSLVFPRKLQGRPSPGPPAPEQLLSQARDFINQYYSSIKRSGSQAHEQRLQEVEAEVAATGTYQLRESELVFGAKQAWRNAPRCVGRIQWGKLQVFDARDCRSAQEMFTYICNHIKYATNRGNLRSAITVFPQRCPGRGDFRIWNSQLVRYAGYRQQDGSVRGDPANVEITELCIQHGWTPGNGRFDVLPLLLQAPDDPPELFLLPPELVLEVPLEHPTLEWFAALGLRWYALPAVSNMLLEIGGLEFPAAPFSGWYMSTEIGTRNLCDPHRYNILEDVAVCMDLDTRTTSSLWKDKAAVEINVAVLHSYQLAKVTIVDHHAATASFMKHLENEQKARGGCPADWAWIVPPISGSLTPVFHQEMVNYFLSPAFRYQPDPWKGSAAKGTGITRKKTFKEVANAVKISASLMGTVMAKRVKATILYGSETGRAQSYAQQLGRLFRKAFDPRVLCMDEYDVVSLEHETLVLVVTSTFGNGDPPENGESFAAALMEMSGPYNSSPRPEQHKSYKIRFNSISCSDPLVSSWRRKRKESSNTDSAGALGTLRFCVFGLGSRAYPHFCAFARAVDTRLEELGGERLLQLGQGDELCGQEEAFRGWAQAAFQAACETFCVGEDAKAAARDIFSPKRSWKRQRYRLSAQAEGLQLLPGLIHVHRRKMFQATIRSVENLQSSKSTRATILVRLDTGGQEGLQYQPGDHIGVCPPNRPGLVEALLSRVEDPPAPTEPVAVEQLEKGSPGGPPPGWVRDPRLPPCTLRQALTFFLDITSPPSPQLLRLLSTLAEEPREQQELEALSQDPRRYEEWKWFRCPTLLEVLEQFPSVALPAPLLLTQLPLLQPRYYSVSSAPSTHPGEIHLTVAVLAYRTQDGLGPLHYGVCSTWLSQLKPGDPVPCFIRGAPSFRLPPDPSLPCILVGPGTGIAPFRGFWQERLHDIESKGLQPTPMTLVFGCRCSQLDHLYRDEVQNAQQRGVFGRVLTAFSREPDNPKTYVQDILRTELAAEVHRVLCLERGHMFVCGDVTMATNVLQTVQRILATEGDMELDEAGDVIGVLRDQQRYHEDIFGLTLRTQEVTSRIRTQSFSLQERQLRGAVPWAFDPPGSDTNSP
In words: Inhibitory activity against human Endothelial nitric oxide synthase (eNOS).

Experiment [1] addresses Nitric oxide synthase (inducible and endothelial) (Homo sapiens) (UniProt P35228+P29474). In words: Selectivity measured as the ratio of eNOS IC50/iNOS IC50. Format: protein assay.
A further experiment has as its target Nitric oxide synthase 1 (Homo sapiens, UniProt P29475). Kind of experiment: Inhibitory activity against human Neuronal nitric oxide synthase (nNOS).
Experiment [2] concerns the target Nitric oxide synthase, inducible (Homo sapiens, UniProt P35228). Kind of experiment: Inhibitory activity against human Inducible nitric oxide synthase (iNOS).
For experiment [3], the system named is Rattus norvegicus. Kind of experiment: Effective dose causing 50% reduction in plasma nitrite relative to control animals after intravenous administration in LPS treated rats. It counts as functional. A digest of the protocol:
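Rat endotoxin model: LPS challenge, then iv dosing 2 h after LPS. Plasma collected 5 h after LPS. Nitrate converted to nitrite with nitrate reductase, then total nitrite/nitrate measured fluorometrically.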

The test system of experiment [4] is Rattus norvegicus. Kind of experiment: Percentage inhibition of plasma nitrite/nitrate after peroral administration of 10 mg/kg of compound to rats 1 hr prior to LPS treating. It counts as functional. As to conditions: route oral. A digest of the protocol: (§1)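 Rats given 10 mg/kg po at set times before LPS challenge. Plasma nitrate/nitrite measured 5 h after LPS: nitrate reduced to nitrite by nitrate reductase, then fluorometric nitrite read-out. Reported as % inhibition of plasma NOx.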

Experiment [5] deals with Rattus norvegicus. Kind of experiment: Percentage inhibition of plasma nitrite/nitrate after peroral administration of 10 mg/kg of compound to rats 2 hr prior to LPS treating. It counts as functional. As to conditions: route oral. A digest of the protocol: as §1
Experiment [6] relates to Rattus norvegicus. Kind of experiment: Percentage inhibition of plasma nitrite/nitrate after peroral administration of 10 mg/kg of compound to rats 4 hr prior to LPS treating. It counts as functional. As to conditions: route oral. The method, boiled down: as §1
Experiment [7] concerns Rattus norvegicus. Kind of experiment: Percentage inhibition of plasma nitrite/nitrate after peroral administration of 10 mg/kg of compound to rats 16 hr prior to LPS treating. Format: functional. Particulars: route oral. A digest of the protocol: as §1

Each structure is given as a SMILES string.

Sequence of Nitric oxide synthase, inducible (P35228 whole entry): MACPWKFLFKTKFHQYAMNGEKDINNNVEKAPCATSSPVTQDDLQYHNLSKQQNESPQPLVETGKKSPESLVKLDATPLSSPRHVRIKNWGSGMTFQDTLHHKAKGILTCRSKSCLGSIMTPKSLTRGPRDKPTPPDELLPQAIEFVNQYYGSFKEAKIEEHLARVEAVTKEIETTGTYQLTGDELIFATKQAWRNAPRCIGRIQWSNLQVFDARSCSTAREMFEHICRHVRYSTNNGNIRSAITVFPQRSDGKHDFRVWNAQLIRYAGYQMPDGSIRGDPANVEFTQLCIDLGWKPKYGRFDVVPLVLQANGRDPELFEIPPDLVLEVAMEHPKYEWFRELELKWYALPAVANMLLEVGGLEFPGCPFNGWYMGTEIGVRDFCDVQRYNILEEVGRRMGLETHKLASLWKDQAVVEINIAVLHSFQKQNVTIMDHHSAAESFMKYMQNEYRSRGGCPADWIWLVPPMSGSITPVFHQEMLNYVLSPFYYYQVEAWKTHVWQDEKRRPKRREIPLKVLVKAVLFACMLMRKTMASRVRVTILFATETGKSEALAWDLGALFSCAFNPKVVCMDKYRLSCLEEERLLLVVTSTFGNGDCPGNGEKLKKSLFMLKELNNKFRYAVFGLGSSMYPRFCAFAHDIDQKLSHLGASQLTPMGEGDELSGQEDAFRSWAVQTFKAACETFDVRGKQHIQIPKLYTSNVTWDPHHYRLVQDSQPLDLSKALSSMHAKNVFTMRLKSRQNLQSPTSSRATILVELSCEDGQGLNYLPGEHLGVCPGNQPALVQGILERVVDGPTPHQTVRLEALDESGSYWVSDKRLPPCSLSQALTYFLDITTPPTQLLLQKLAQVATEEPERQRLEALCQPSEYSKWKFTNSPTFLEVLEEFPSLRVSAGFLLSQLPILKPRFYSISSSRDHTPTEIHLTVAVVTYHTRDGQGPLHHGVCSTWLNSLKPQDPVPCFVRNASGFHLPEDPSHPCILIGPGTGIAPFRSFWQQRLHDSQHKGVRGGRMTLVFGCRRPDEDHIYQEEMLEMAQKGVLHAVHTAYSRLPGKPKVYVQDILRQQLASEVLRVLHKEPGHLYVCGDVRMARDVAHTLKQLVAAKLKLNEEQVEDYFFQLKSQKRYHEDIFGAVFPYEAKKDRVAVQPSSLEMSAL
Sequence of Nitric oxide synthase 1 (P29475 whole entry): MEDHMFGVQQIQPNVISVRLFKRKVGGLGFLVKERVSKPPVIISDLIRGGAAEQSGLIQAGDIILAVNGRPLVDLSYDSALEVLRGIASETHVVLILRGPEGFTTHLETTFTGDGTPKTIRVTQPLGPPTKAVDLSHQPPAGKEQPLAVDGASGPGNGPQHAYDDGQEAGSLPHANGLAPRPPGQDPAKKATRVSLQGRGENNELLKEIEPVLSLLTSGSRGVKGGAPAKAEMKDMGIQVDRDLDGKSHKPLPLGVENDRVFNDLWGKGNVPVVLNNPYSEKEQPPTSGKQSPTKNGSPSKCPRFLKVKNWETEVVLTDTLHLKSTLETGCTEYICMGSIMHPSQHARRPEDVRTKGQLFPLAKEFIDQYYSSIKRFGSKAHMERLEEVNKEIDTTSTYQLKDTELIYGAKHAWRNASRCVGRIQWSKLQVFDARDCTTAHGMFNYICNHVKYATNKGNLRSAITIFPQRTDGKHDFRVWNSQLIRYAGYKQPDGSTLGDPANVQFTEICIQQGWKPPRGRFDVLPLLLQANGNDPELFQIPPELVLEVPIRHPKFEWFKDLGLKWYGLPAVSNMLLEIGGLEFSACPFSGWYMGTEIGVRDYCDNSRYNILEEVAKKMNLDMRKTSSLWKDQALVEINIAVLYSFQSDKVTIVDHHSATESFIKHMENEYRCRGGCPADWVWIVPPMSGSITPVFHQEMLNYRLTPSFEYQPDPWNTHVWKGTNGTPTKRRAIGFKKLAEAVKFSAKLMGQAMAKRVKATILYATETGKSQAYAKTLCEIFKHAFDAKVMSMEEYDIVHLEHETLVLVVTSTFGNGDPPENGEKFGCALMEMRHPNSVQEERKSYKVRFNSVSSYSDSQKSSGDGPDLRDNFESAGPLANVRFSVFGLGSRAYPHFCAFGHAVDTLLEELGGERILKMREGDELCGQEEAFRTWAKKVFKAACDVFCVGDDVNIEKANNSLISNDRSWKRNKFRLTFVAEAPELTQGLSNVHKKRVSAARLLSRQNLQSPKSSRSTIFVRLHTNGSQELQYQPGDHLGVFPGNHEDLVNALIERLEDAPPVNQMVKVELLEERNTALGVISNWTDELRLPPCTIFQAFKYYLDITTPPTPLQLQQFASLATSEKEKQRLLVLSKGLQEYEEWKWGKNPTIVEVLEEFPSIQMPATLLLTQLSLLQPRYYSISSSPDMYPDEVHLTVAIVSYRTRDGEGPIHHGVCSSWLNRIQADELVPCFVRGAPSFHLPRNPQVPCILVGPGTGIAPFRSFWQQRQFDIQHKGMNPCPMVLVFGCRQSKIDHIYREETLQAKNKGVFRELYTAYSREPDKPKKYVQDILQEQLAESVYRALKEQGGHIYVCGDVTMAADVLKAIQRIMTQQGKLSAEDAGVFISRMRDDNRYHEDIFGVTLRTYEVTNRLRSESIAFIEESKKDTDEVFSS

Consider `C[C@@H]1CC(N)=N[C@@H]2CCCCC[C@H]12`, for which the IC50 against Nitric oxide synthase 3 turned out to be 4500 nM; against Nitric oxide synthase 1, 1300 nM; in experiment [2] it was 860 nM. The Selectivity in experiment [1] stood at 5.2.
For `CC1CCN=C(N)C1` (configuration not stated), the median effective dose (ED50) with Rattus norvegicus [3] was 0.5 mg/kg. In experiment [2], the IC50 was 37 nM.
As to `NC1=N[C@H]2CCCC[C@@H]2CC1`, the 50% inhibitory concentration (IC50) at Nitric oxide synthase 3 turned out to be 5500 nM; at Nitric oxide synthase 1, 530 nM; in experiment [2] it was 528 nM.
With `N=C1CCCCN1`, the 50% inhibitory concentration (IC50) on Nitric oxide synthase 3 came to 630 nM; in experiment [2] it was 300 nM.
For the compound `C[C@@H]1CC(N)=N[C@@H]2CCC[C@H]12` (stereo in doubt; 10) [listing 1 of 2 here], the IC50 on Nitric oxide synthase 3 is 470 nM; against Nitric oxide synthase 1 it was 31 nM; in [2] it was 15 nM.
`C[C@H]1CC(N)=N[C@H]2CCCC[C@H]21`: the IC50 is > 5000 nM against Nitric oxide synthase 3, 610 nM against Nitric oxide synthase 1 and > 5000 nM in experiment [2].
As to `NC1=N[C@H]2CCCC[C@H]2CC1`, the concentration for half-maximal inhibition (IC50) against Nitric oxide synthase 3 amounted to 12500 nM; against Nitric oxide synthase 1, 246 nM; in [2] it was 186 nM. In addition, the Selectivity in [1] was determined as 67.
The like results for `C[C@H]1CC(N)=N[C@H]2CCC[C@H]21` were, in that order, 870 nM, 36 nM, 133 nM and 6.5.
For the compound `C[C@@H]1CC(N)=N[C@@H]2CCC[C@H]12` (stereo in doubt; 10) [listing 2 of 2 here], in experiment [1], the Selectivity amounted to 31.
Turning to `C[C@@H]1CC(N)=N[C@@H]2CCC[C@H]12` (stereo in doubt; 10a) [listing 1 of 2 here], the inhibition in vivo at 10 mg/kg in the experiment with Rattus norvegicus [4] worked out at 95%; with Rattus norvegicus [5] it was 80%; with Rattus norvegicus [6] it was 52%; in the experiment on Rattus norvegicus [7], 39%. Besides, the IC50 came out at 360 nM on Nitric oxide synthase 3, 21 nM on Nitric oxide synthase 1 and 9 nM in experiment [2]. Moreover, in the experiment with Rattus norvegicus [3], it took a dose of 0.25 mg/kg to reach the 50% effect level (ED50).
Consider `C[C@@H]1CC(N)=N[C@@H]2CCCC[C@H]12`, for which the inhibition in vivo at 10 mg/kg in the experiment on Rattus norvegicus [4] was determined as 57%; in the experiment with Rattus norvegicus [5] it was 69%; in the experiment on Rattus norvegicus [6], 74%; in the experiment on Rattus norvegicus [7] it was 42%. Also, the 50% inhibitory concentration (IC50) against Nitric oxide synthase 3 was 830 nM; against Nitric oxide synthase 1, 53 nM; in experiment [2], 22 nM. Besides, the Selectivity in experiment [1] came to 37. Further, the ED50 in the experiment on Rattus norvegicus [3] is 0.19 mg/kg.
In the case of `C[C@@H]1CC(N)=N[C@@H]2CCC[C@H]12` (stereo in doubt; 10a) [listing 2 of 2 here], in [1], the Selectivity worked out at 40.
As for `NC1=Nc2ccccc2CC1`, the IC50 against Nitric oxide synthase 3 was 85000 nM; on Nitric oxide synthase 1 it was 4900 nM; in experiment [2], 14000 nM. In addition, in [1], the Selectivity stood at 6.1.
The like results for `C[C@@H]1CC(N)=N[C@H]2CCCC[C@@H]12` were, in that order, 2000 nM, 190 nM, 38 nM and 52.
